The list is not random: actives were taken first. Their share in the collection is about 4.3%.
DYRK1A inh: inhibitors of rat Dyrk1A kinase | 310,000 compounds, 0.43% hits | inhibition, % at 12.5 µM | ADP-Glo luminescence, NFATc1 peptide | Q63470 | AID 504441; in the data active = inhibition above about 50%;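 also: plate controls were vehicle with enzyme for no effect and no enzyme for full effect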
ALR inh: human ALR oxidase inhibition via reduced H2O2; P55789; purified ALR, DTT oxidation, H2O2 HRP-luminol luminescence; inhibition, % (concentration not given with the values); 290,000 compounds, 3.8% hits;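 active = mean replicate inhibition above about 79%, with every replicate also reaching it, limit read from the data; inconclusive = only one of the two criteria met; inactive = mean below limit and not every replicate reaching it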
Target sequence (P55789 whole entry, looked up): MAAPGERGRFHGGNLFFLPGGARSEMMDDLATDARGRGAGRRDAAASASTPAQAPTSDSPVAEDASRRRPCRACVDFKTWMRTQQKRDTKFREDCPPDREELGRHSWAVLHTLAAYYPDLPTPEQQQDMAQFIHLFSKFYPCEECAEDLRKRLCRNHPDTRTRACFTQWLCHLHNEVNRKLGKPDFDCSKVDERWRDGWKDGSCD
CAL PDZ FP-1: blocks peptide binding to the human CAL PDZ domain; Q9HD26; AID 602252; purified CAL PDZ, TMR-peptide fluorescence polarization, 1 h; 300,000 compounds, 0.92% hits; inhibition, % at 24.9 µM;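 active = mean inhibition of at least 30% with at least half of replicates also reaching 30%; inconclusive = no clear call, values can overlap the other calls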;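 also: 0% = DMSO neutral control and 100% = excess unlabeled competitor peptide PRC23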
CAL PDZ FP-2: blocks peptide binding to human CAL PDZ domain. 330,000 compounds, 0.02% hits. inhibition, % at 20 µM. purified CAL PDZ, TMR-peptide fluorescence polarization, 1 h. Q9HD26;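 active = highest replicate inhibition of at least 40%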;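 also: plate controls were DMSO neutral control wells for no effect and unlabeled competitor peptide control wells for full effect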
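Test system: purified CerCALP PDZ construct; Compound dosing: one concentration, 20 µM compound; Also added: TMR-labelled reporter peptide T*-PRC34 bound in PDZ groove; Read-out: inhibition from polarization loss; Controls: unlabelled peptide and DMSO controls; Signal: FP readout, S and P plane fluorescence; Incubation: 1 h at RT.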
Rtt109 HAT inh: blocks Candida albicans Rtt109/Vps75 acetyltransferase activity. Q5AAJ8. 330,000 compounds, 0.16% hits. inhibition, % at 34.9 µM. purified Rtt109/Vps75, ThioGlo CoA-SH fluorescence, 4 h;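 active = inhibition of at least 50% in every replicate; inconclusive = best replicate reaches 50% inhibition but some replicates fall short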
The depositor's hits bear a star; ? = inconclusive; · = no result given.

SMILES	DYRK1A inh	ALR inh	CAL PDZ FP-1	CAL PDZ FP-2	Rtt109 HAT inh
O=C(NCCN1CCOCC1)c1cc(Cl)ccc1Cl	1.1	-11.4	-2.1	-0.3	-3.4
CCC1C(=O)N=C(SCC(=O)Nc2cccc3ccccc23)NC1=O (stereo not drawn)	-6.7	98.8*	6.7	-0.3	-6.0
C=CCC1(N(C(C)=O)c2ccccc2C)CCCCC1	-3.2	2.0	0.3	-0.5	-2.2
O=C(Nc1cc([N+](=O)[O-])ccc1O)c1ccc2c(c1)C(=O)N(Cc1ccco1)C2=O	2.1	98.3*	-1.7	-2.3	13.3
O=C(CC(Nc1cccc(Cl)c1Cl)C(=O)O)c1ccccc1 (stereo not drawn)	3.0	-10.1	2.0	-3.4	9.7
CC[N+](CC)(CC)CCCCOc1ccc2c(c1)C(=O)c1cc(OCCCC[N+](CC)(CC)CC)ccc1-2	·	-1.0	-3.6	2.1	21.2
O=S(=O)(/N=C(/c1ccccc1)N1CCOCC1)c1ccc(Br)cc1	-1.2	-25.4	37.0*	-1.8	-9.8
CCOc1ccccc1NC(=O)c1c(NC(=O)CCC(=O)O)sc2c1CCCCC2	-2.2	·	-0.3	-0.9	14.4
Cc1cs/c(=N\N=C2CCCCC2)n1Cc1ccco1	3.6	96.2*	5.0	-24.9	0.5
CC[n+]1c(/C=C/c2ccc(N(C)C)cc2)ccc2ccccc21	5.7	98.4*	-3.1	1.9	13.0
Cc1noc(C)c1C(=O)Nc1ccc(N(C)C)cc1	0.0	99.1*	-4.7	3.8	-7.3
COc1ccc2nc(N3CCCC3)[nH]c2c1	2.3	96.0*	·	-3.0	0.2
Cc1nc2c3ccccc3nc(NNC(=O)CCC(=O)NC(C)C)n2n1	-5.9	15.7	2.1	0.0	-2.5
Cc1cc(-c2nsc(=O)o2)c(S(C)(=O)=O)s1	0.2	99.2*	-3.7	-1.6	·
CC(C)c1ccc(/C=C(/C#N)c2nnc(NC(=O)c3ccccc3)s2)cc1	8.7	-7.3	0.0	0.2	-3.2
O=C(CCNS(=O)(=O)c1ccccc1)OCC(=O)c1ccc(Br)cc1	-0.5	-12.3	·	-0.4	-2.3
COc1cccc(CC2(CO)CCN(Cc3cccn3-c3cccnc3)CC2)c1	1.9	-8.2	-2.4	-1.8	0.8
Nc1c(C(=O)Nc2ccccc2)nnn1-c1ccc2c(c1)OCCO2	3.7	0.6	79.5*	-1.4	7.6
CCOc1ccc(CCNC(=O)c2ccc(CS(=O)Cc3ccccc3Cl)o2)cc1 (stereo not drawn)	4.6	98.1*	-1.8	-3.7	-1.9
Cc1ccc(CNC(=O)c2ccc(CS(=O)Cc3ccccc3Cl)o2)cc1 (stereo not drawn)	-2.0	98.8*	·	-2.1	1.2
CCC1(c2ccccc2)NC(=O)N(CC(=O)NCc2ccc(OC)cc2)C1=O (stereo not drawn)	0.5	-3.2	·	-0.2	2.2
Brc1cc(Br)cc(CN2CCSCC2)c1	·	-3.5	·	·	·
CCCN(C(=O)c1ccc(N(C)S(=O)(=O)c2ccc(C)cc2)cc1)C1CCS(=O)(=O)C1 (stereo not drawn)	0.7	·	-7.2	-2.5	-2.6
CCOC(=O)Nc1ccc2c(c1)N(CCCN(C)C)c1ccccc1CC2	3.6	98.8*	·	-0.4	24.4
O=C(Nc1ccccc1)c1ccc2snnc2c1	0.1	-5.9	78.4*	-0.4	·
SMILES	DYRK1A inh	ALR inh	CAL PDZ FP-1	CAL PDZ FP-2	Rtt109 HAT inh
Nc1ccc(Nc2ccccc2N)cc1	-6.3	-20.0	·	1.4	-4.1
O=S(=O)(N/N=C\C=C\c1ccccc1)c1ccc(Cl)cc1	-4.3	9.6	-6.8	0.7	-0.4
Cc1c(Cl)cccc1Nc1ncccc1C(=O)O	20.2	-4.0	-1.3	0.1	13.0
OCCOCCn1c(C(CO)Nc2nc(-c3ccc(Cl)cc3)cs2)nc2ccccc21 (stereo not drawn)	-2.5	94.6*	-2.0	1.6	-2.8
C[C@H](CO)N1C[C@H](C)[C@@H](CN(C)C(=O)Nc2ccccc2)Oc2c(NS(=O)(=O)c3cccs3)cccc2C1=O	3.5	4.1	-6.0	0.0	6.8
COc1ccc(/C=N/Nc2nc(C)cc(=O)[nH]2)cc1OC	-1.7	25.5	-4.1	-3.8	11.6
CCCOc1cccc(C2C(C(=O)c3ccc(C)o3)=C(O)C(=O)N2c2nc(C)c(C(C)=O)s2)c1 (stereo not drawn)	-5.7	97.1*	-6.4	-5.7	9.0
